Screens: PubChem, several laboratories
Most compounds without a hit are left out; they make up all but 4% or so of the library.
OX1R antag-1: OX1R (HCRTR1) antagonists, primary screen, fluorescence, CHO/OX1R cells, Fluo-8 calcium, orexin A | Orexin/Hypocretin receptor type 1 (Homo sapiens), O43613 | Fluo-8 calcium fluorescence | inhibition, % at 5 µM | hit rate 0.43% among 330,000;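 active means inhibition above its plate's threshold, mean inhibition of all tested compounds on the plate plus 3 SD, cut at about 37% in these data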
NTR1 ag: agonists of human NTR1, primary screen, imaging, U2OS cells, beta-arrestin-GFP, high content. Neurotensin receptor type 1 (Homo sapiens), P30989. NTR1-U2OS beta-arrestin-GFP spot imaging, agonist mode. activation, % at 20 µM. hit rate 0.17% among 330,000;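 active means activation at or above 40% of the spot to cytoplasm intensity ratio, with at least 20 cells analyzed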
Target sequence (P30989 whole entry, looked up): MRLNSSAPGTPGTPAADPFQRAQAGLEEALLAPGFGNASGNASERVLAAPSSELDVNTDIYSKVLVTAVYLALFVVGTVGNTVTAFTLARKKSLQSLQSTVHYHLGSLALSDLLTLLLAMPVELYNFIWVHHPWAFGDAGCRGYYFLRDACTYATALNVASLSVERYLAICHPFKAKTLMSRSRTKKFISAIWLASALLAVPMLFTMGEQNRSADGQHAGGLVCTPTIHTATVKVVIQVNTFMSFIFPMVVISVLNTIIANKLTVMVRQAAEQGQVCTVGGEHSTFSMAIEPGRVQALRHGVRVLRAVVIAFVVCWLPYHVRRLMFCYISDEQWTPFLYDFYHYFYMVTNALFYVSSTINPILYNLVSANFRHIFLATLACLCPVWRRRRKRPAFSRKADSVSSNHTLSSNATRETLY
TAAR1 ag: human TAAR1 agonists, primary screen, Fluo-8 calcium fluorescence, CHO RD-HGA16 cells | vehicle wells 0%, saturating PEA agonist 100% | hit rate 0.99% among 360,000 | Trace amine-associated receptor 1 (Homo sapiens), Q96RJ0 | AID 624467, 2012 | activation, % at 3 µM;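 active means activation above the mean activation of all test compounds in the run plus 3 SD, cut at about 38% in these data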
Target sequence (Q96RJ0 whole entry, looked up): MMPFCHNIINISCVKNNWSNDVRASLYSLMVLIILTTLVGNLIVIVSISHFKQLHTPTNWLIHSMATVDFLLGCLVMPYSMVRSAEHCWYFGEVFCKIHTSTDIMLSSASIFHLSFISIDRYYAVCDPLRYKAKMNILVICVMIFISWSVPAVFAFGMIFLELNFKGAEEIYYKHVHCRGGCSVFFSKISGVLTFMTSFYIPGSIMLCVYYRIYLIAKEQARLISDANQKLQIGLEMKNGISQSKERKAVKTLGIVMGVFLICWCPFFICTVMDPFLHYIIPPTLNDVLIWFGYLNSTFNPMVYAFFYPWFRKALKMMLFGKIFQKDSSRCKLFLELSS
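Test system: RD-HGA16 (CHO) cells co-expressing Gα16 and hTAAR1 | Doses: Single dose, 3 µM | Schedule: 17-24 h seeding, 75 min 37 °C dye, 30 min RT | Evaluation: % activation from peak over basal fluorescence ratio, DMSO-to-PEA scaled | Technique: Kinetic Fluo-8 calcium fluorescence | Benchmarks: Low control DMSO, high control PEA (EC100)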
TAAR1 antag: human TAAR1 antagonists, primary screen, Fluo-8 calcium fluorescence, CHO RD-HGA16 cells; Trace amine-associated receptor 1 (Homo sapiens), Q96RJ0; antagonist; inhibition, % at 3 µM; hit rate 1.5% among 360,000; AID 624466, 2012;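 active means inhibition above a per-plate cutoff, the mean inhibition of test compounds on that plate plus 3 SD, cut at about 49% in these data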
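Test system: hTAAR1-expressing CHO RD-HGA16 cells, Gα16-coupled; Probe or stimulus: EC80 β-phenethylamine stimulus; Compound dosing: single nominal final test compound concentration of 3 µM; Timing: 140 s kinetic read after compound, 140 s after agonist; Signal: Fluo-8 calcium-sensitive fluorescence; Measure: % inhibition of agonist calcium response; Controls: DMSO and EC80 PEA controls.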
CHO parental Ca: ATP-evoked calcium signal inhibitors, parental CHO, primary screen, counter-screen for OX1R antagonist project, cell-based, fluorescence, Fluo-8 calcium dye; parental CHO-K1, ATP-induced calcium, Fluo-8 fluorescence; inhibition, % at 5.6 µM; hit rate 0.63% among 330,000; AID 463079, 2010;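 active means inhibition above that plate's mean sample inhibition plus 3 SD, cut at about 26% in these data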
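material = parental CHO cells | also added = ATP as calcium-mobilizing challenge | dosing = single point at 5.6 µM | detection = intracellular calcium via Fluo-8 no-wash fluorescent dye | read-out = % inhibition | benchmarks = low control ATP plus DMSO, high control DMSO only | repeats = one well per compound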
OX1R antag-2: antagonists of human orexin 1 receptor (OX1R). hit rate 1.8% among 330,000. Orexin/Hypocretin receptor type 1 (Homo sapiens), O43613. inhibition, % at 6.6 µM. OX1R-expressing cells, FRET antagonist read-out. AID 485270, 2010; in the data active means inhibition mostly above about 38%, no sharp cut-off; inactive means mostly below about 40%
TAAR1 ag confirm: human TAAR1 agonists, retest of hits, confirmation, Fluo-8 calcium fluorescence, CHO RD-HGA16 cells; activation, % at 3 µM; shares compounds with TAAR1 ag; scaled: DMSO 0%, maximal phenethylamine 100%; hit rate 82% among 2,400;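 active means activation above a cutoff set at the run's mean compound activation plus 3 SD, cut at about 39% in these data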
Ga16 nonsel ag: nonselective calcium mobilization agonists, CHO-Ga16 cells, counter-screen for hTAAR1 agonist project, cell-based, fluorescence, CHO-Ga16 parental line | shares compounds with TAAR1 ag | activation, % at 3 µM | hit rate 50% among 2,400 | AID 651787, 2012 | Fluo-8 calcium fluorescence; normalized to maximal ATP response, DMSO zero;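 active means activation above the run cutoff, the mean activation over all tested wells plus 3 SD, cut at about 12% in these data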
TAAR1 desensitize: TAAR1 desensitization by agonist hits, confirmation, counter-screen for TAAR1 agonist project, cell-based, fluorescence, tachyphylaxis; inhibition, % at 3 µM; shares compounds with TAAR1 ag; hit rate 46% among 2,400; CHO RD-HGA16 hTAAR1, Fluo-8 calcium, beta-PEA response inhibition;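 active means inhibition above the run cutoff, the mean inhibition of all test compounds plus 3 SD, cut at about 49% in these data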;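 further: beta-PEA stimulus applied at its EC80; loss of beta-PEA calcium signal after compound pretreatment read as receptor desensitization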
Ga16 nonsel ant: inhibition of ATP-evoked calcium response in CHO-Ga16 cells, counter-screen for TAAR1 agonist project, cell-based, fluorescence; shares compounds with TAAR1 ag; CHO-Ga16 ATP-induced calcium, Fluo-8 fluorescence; inhibition, % at 3 µM; hit rate 39% among 2,400; AID 651952, 2012;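 active means inhibition above the plate's mean compound inhibition plus 3 SD, computed per plate, cut at about 22% in these data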
Hits are given with their value; - = inactive; . = no result given.

SMILES	OX1R antag-1	NTR1 ag	TAAR1 ag	TAAR1 antag	CHO parental Ca	OX1R antag-2	TAAR1 ag confirm	Ga16 nonsel ag	TAAR1 desensitize	Ga16 nonsel ant
CC(CCc1ccccc1)NC(=O)CNC(=O)c1cccs1 (stereo unspecified)	-	-	-	-	-	-	.	.	.	.
CCN(CC)S(=O)(=O)c1ccc(C(=O)OCCN2C(=O)c3cccc4c(N5CCOCC5)ccc(c34)C2=O)cc1	-	-	-	-	-	-	.	.	.	.
Cc1cc(C(=O)OCC(=O)NCc2cccs2)ccc1[N+](=O)[O-]	-	-	-	-	-	-	.	.	.	.
CCN(CC)c1ccc(/C=C2/C(=O)c3ccc(C(=O)O)cc3C2=O)cc1	82.7	.	264.6	102.7	-	-	213.7	199.3	105.2	98.3
CCOC(=O)c1ccc(Nc2ncnc3nc[nH]c23)cc1	-	-	-	-	-	-	.	.	.	.
CCCCNC(=O)C[C@H]1C[C@@]2(C(=O)OC)C(=C[C@H](C(C)(C)C)O[C@@H]2C)N(CCC2=CCCCC2)C1=O	.	.	-	-	.	.	.	.	.	.
O=C(NNC(=S)NC(=O)c1ccccc1)c1ccc([N+](=O)[O-])cc1	-	-	64	-	-	-	70	46	-	22
CC(=O)c1c(C)[nH]c(C(=O)NCCc2cccc(C)c2)c1C	-	-	52	-	-	-	-	-	-	-
Cn1nc(C(=O)OCC(=O)c2ccccc2)c2ccccc2c1=O	-	-	-	-	-	-	.	.	.	.
O=C(OCc1ccccc1)N1Cc2ccnnc2CC1c1ccccc1-c1ccc(C(F)(F)F)cc1 (stereo unspecified)	.	.	-	-	.	.	.	.	.	.
CCc1c(C(=O)NCCc2cccc(C)c2)[nH]c(C)c1C(C)=O	-	-	68	-	-	-	53	-	-	24
C=CCC[C@H](Cc1ccc(F)cc1)C(=O)OC[C@@H](Cc1c[nH]c2ccccc12)NC(=O)[C@@H](CC=C)CC(=O)N[C@@H](CO)Cc1ccccc1	-	-	-	-	-	-	.	.	.	.
CCOC(=O)Cc1nnc(NC(=O)Nc2ccccc2)s1	-	-	45.3	-	-	-	67.3	-	-	-
CCc1c(C(=O)NCCc2ccc(OC)c(OC)c2)[nH]c(C)c1C(C)=O	-	-	-	-	-	-	.	.	.	.
CCOC(=O)c1ccc(NC(=O)N2CCc3ccccc3C2)cc1	-	-	63	-	-	-	48	12	49	24
O=C(O)CCCC(=O)Nc1nc(-c2ccc(F)cc2)cs1	-	-	-	-	-	-	.	.	.	.
Nc1[nH]c(C(=O)c2ccccc2)c(-c2ccc(Cl)cc2)c1C(=O)c1c[nH]c2ccc(F)cc12	.	.	-	-	.	.	.	.	.	.
CCOC(=O)c1csc(NC(=O)CSc2nnnn2-c2ccc(OC)cc2)n1	-	-	53	-	-	-	-	16	-	-
C[C@H](O)[C@@H]1CN2CCc3c([nH]c4c(-c5ccccc5)cccc34)[C@@H]2C[C@@H]1N(C)C(=S)NCCc1ccccc1	.	.	85	61	.	.	-	-	-	-
Cc1ccc(C(=O)NNC(=S)NC(=O)c2ccco2)cc1	64	-	111	-	66	-	101	82	-	47
COc1ccccc1N1CCN(C(=O)c2ccc(CS(=O)(=O)c3ccccc3OC)o2)CC1	-	-	58.6	-	-	-	58.9	21.1	55.0	33.8
CC(C)CCN1CC(=O)N2[C@@H](Cc3c([nH]c4ccccc34)C2(C)C)C1=O	.	-	-	-	.	.	.	.	.	.
CCOc1ccccc1C(=O)N[C@H](C(=O)Nc1nc2c(s1)CCCC2)C(C)C	-	-	46	-	-	-	41	13	-	-
CCOC(=O)c1c(-c2cccs2)csc1NC(=O)CN1CCOCC1	-	-	44	-	-	-	-	38	-	35
CCOC(=O)c1cc(S(=O)(=O)N(C)Cc2ccccc2)cn1C	-	-	-	-	-	-	.	.	.	.
SMILES	OX1R antag-1	NTR1 ag	TAAR1 ag	TAAR1 antag	CHO parental Ca	OX1R antag-2	TAAR1 ag confirm	Ga16 nonsel ag	TAAR1 desensitize	Ga16 nonsel ant
COc1ccc(-c2[nH]ncc2CN2CCCN(c3ccccc3)CC2)c(F)c1	-	-	-	-	-	-	.	.	.	.
O=C(NNC(=O)c1c(O)c2ccccc2[nH]c1=O)c1ccccc1Br	-	-	-	-	-	-	.	.	.	.
COc1ccc(C2CC(=O)C(c3cc(OC)c(OC)c(OC)c3)=CN2Cc2ccccc2)cc1 (stereo unspecified)	.	.	-	-	.	.	.	.	.	.
O=C(CCNS(=O)(=O)c1ccc(Br)cc1)NC1CCC(O)CC1 (stereo unspecified)	-	-	-	-	-	-	.	.	.	.
OCCNCc1cc(Br)ccc1OCc1ccc(Cl)cc1Cl	.	.	56	-	.	.	79	49	51	41
CNC(=O)COc1coc(CN2CCN(c3ccc(OC)cc3)CC2)cc1=O	-	-	-	-	-	-	.	.	.	.
O=C(O)c1ccc(-c2noc(-c3ccccc3C(F)(F)F)n2)cc1	-	-	82	-	-	-	-	20	-	24
CC1Sc2ccc(S(=O)(=O)NCCc3ccccc3)cc2NC1=O (stereo unspecified)	-	-	69	-	-	-	66	-	-	-
CN(CC(=O)Nc1cccc(F)c1)C(=O)c1cccc2ccccc12	-	-	-	-	-	-	.	.	.	.
O=C(C(=O)N1CCC(CNC(=O)C2COc3ccccc3O2)CC1)c1cc2ccccc2o1 (stereo unspecified)	.	.	-	-	.	.	.	.	.	.
COc1ccc([C@H]2CN(CCc3ccccc3)C(=O)[C@@H]2CC(=O)Nc2ccccc2)cc1	.	.	50	-	.	.	-	-	-	-
O=C(Cn1cnc([N+](=O)[O-])n1)N/N=C/c1ccccc1O	-	-	53	-	-	-	69	-	-	-
O=C(O)c1ccc(N2CCc3ccccc32)c([N+](=O)[O-])c1	-	-	-	-	-	-	.	.	.	.
C=CCC[C@H](Cc1ccc(F)cc1)C(=O)OC[C@H](Cc1c[nH]c2ccccc12)NC(=O)[C@@H](CC=C)CC(=O)NCCO	-	-	65	74	-	-	-	25	69	53
